We go through 6 compounds from ChEMBL document CHEMBL3097991, “A novel indigoid anti-tuberculosis agent” (Bioorg Med Chem Lett, 2014).

Values after ≈ are worked out from the molar mass of the structure shown. Some results are limits rather than exact numbers.

The test system of experiment [1] is Mycobacterium tuberculosis. Briefly: Antimicrobial activity against Mycobacterium tuberculosis H37Rv infected in african green monkey Vero cells. It is filed as functional.
In experiment [2] the test system is Mycolicibacterium smegmatis. Briefly: Antimicrobial activity against Mycobacterium smegmatis. It is filed as functional.
Experiment [3] relates to Mycobacterium tuberculosis. Briefly: Antimicrobial activity against Mycobacterium tuberculosis H37Rv in presence of 4% BSA. It is filed as functional.
Experiment [4] has as its system Vero. Briefly: Cytotoxicity against african green monkey Vero cells. In kind it is cell-based. As to conditions: Chlorocebus sabaeus.
Experiment [5] relates to Mycobacterium tuberculosis. The experiment is described as follows: Antimicrobial activity against Mycobacterium tuberculosis H37Rv in presence of 10% FBS. It is filed as functional.
The test system of experiment [6] is Mycobacterium tuberculosis. The experiment is described as follows: Antimicrobial activity against Mycobacterium tuberculosis H37Rv by low oxygen recovery assay. In kind it is functional. The essentials:
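MIC determined against M. tuberculosis H37Rv held in the non-replicating phenotype under low oxygen, with growth assessed after recovery.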

Experiment [7] deals with Mycobacterium tuberculosis. The experiment is described as follows: Ratio of MIC for Mycobacterium tuberculosis H37Rv in presence of 4% BSA to MIC for Mycobacterium tuberculosis H37Rv. It is filed as functional.
For experiment [8], the system named is Staphylococcus aureus. The experiment is described as follows: Antimicrobial activity against Staphylococcus aureus. In kind it is functional.
Experiment [9] relates to Mycobacterium tuberculosis. Briefly: Ratio of MIC for Mycobacterium tuberculosis H37Rv in presence of 10% FBS to MIC for Mycobacterium tuberculosis H37Rv. It is filed as functional.
Experiment [10] concerns Candida albicans. The experiment is described as follows: Antimicrobial activity against Candida albicans. It is filed as functional.
The test system of experiment [11] is Mycobacterium tuberculosis. Briefly: Ratio of MIC for Mycobacterium tuberculosis H37Rv by low oxygen recovery assay to MIC for Mycobacterium tuberculosis H37Rv. In kind it is functional.
Experiment [12] concerns Escherichia coli. The experiment is described as follows: Antimicrobial activity against Escherichia coli. In kind it is functional.

By MIC is commonly meant the least concentration at which growth counts as inhibited. On to `O=C1/C(=C2\Nc3ccccc3C2=O)Nc2ccccc21` [INDIGO], for which the minimal inhibitory concentration (MIC) in [1] was greater than 32 µM.
The term IC50 denotes the concentration needed to halve the response being measured. As for `CO[C@H]1/C=C/O[C@@]2(C)Oc3c(C)c(O)c4c(O)c(c(/C=N/N5CCN(C)CC5)c(O)c4c3C2=O)NC(=O)/C(C)=C\C=C\[C@H](C)[C@H](O)[C@@H](C)[C@@H](O)[C@@H](C)[C@H](OC(C)=O)[C@@H]1C` [RIFAMPIN], the MIC in [2] was found to be 16.7 µM (≈ 13.7 µg/mL); in [3], 0.089 µM; in [5], 0.21 µM; in [6], 0.49 µM (≈ 0.403 µg/mL); in experiment [1], 0.038 µM (≈ 0.0313 µg/mL). In [4], this compound showed an IC50 greater than 182 µM.
In the case of `NNC(=O)c1ccncc1` [ISONIAZID], the minimal inhibitory concentration (MIC) in [2] is 18.9 µM (≈ 2.59 µg/mL); in [3] it was 0.45 µM; in experiment [5], 0.24 µM; in experiment [6] it was greater than 100 µM; in experiment [1], 0.22 µM (≈ 0.0302 µg/mL). Besides, in experiment [4], the IC50 is greater than 100 µM.
Regarding `O=C1Nc2ccccc2/C1=C1/Nc2ccccc2C1=O` [INDIRUBIN], in experiment [1], the MIC was greater than 32 µM.
Still for that read-out and setting: the same measure for `O=C1Nc2ccccc2/C1=C1\C(=O)Nc2ccccc21` [ISOINDIGO]: 27 µM (≈ 7.08 µg/mL).
In the case of `O=C1C=Cc2nocc2/C1=C1/Nc2ccccc2C1=O`, the minimal inhibitory concentration (MIC) in [2] is greater than 50 µM; in [3] it was 2.1 µM; in experiment [8] it was greater than 50 µM; in experiment [5], 0.57 µM; in [10], greater than 50 µM; in experiment [6], 5.3 µM (≈ 1.4 µg/mL). Further, the results for the MIC in [1] and in [12] were 0.57 µM (≈ 0.151 µg/mL) and greater than 50 µM, respectively. Also, the values for the Ratio in experiment [7], in experiment [9] and in experiment [11] were 3.7, 1 and 10, respectively. In experiment [4], the IC50 was greater than 32 µM.
